Assay results reported in ChEMBL document CHEMBL4402610 (J Med Chem, 2020).

Assays:
[1] = molecular target: Protease (Human immunodeficiency virus 1, UniProt Q9YQ12); assay: Inhibition of HIV-1 protease
[2] = system: Human immunodeficiency virus 1; assay: Antiviral activity against HIV1 LAI infected in human MT2 cells; format: functional, organism-based; settings: Human immunodeficiency virus 1, M:B_Lai
[3] = Selectivity ratio of IC50 for antiviral activity against atazanavir resitant HIV1 harboring protease L23I/E34Q/K43I/M46I/I50L/G51A/L63P/A71V/V82A/T91A mutant infected in human MT4 cells to IC50 for antiviral activity against wild-type HIV1 NL4-3; format: functional
[4] = Selectivity ratio of IC50 for antiviral activity against lopinavir resistant HIV1 harboring protease L10F/V32I/M46I/I47A/A71V/I84V mutant infected in human MT4 cells to IC50 for antiviral activity against wild-type HIV1 NL4-3; format: functional
[5] = system: Human immunodeficiency virus 1; assay: Antiviral activity against atazanavir resistant HIV1 harboring protease L23I/E34Q/K43I/M46I/I50L/G51A/L63P/A71V/V82A/T91A mutant infected in human MT4 cells assessed as reduction in p24 Gag production; format: functional, organism-based; settings: Human immunodeficiency virus 1, MT4
How it was run: (§1)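 MT-4 cells (10^5/mL) were exposed to 100 TCID50s of each HIV-1 and treated with drug. Inhibition of p24 Gag protein production was the endpoint for EC50. PI-resistant variants had been selected in vitro by passaging HIV-1 NL4-3 in MT-4 cells under increasing PI (up to 5 μM). Assays were run in duplicate, and values are means of two independent experiments.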

[6] = system: Human immunodeficiency virus 1; assay: Antiviral activity against HIV1 NL4-3 infected in human MT4 cells assessed as reduction in p24 Gag protein production; format: functional, organism-based; settings: Human immunodeficiency virus 1, NL4-3, MT4
[7] = system: Human immunodeficiency virus 1; assay: Antiviral activity against lopinavir resistant HIV1 harboring protease L10F/V32I/M46I/I47A/A71V/I84V mutant infected in human MT4 cells assessed as inhibition of p24 Gag production; format: functional, organism-based; settings: Human immunodeficiency virus 1, MT4; how it was run: as §1
[8] = Selectivity ratio of IC50 for antiviral activity against darunavir resistant HIV1 P30 harboring protease L10I/I15V/K20R/L24I/V32I/M36I/ M46L/L63P/K70Q/V82A/I84V/L89M mutant infected in human MT4 cells to IC50 for antiviral activity against wild-type HIV1 NL4-3; format: functional
[9] = system: Human immunodeficiency virus 1; assay: Antiviral activity against darunavir resistant HIV1 harboring protease P30 L10I/I15V/K20R/L24I/V32I/M36I/ M46L/L63P/K70Q/V82A/I84V/L89M mutant infected in human MT4 cells assessed as reduction in p24 Gag production; format: functional, organism-based; settings: Human immunodeficiency virus 1, MT4; how it was run: as §1

Chain of Protease (Q9YQ12 whole entry): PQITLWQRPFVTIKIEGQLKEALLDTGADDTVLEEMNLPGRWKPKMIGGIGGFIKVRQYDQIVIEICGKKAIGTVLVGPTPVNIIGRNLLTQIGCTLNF

Row | Structure (SMILES) | Ki [1] [nM] | IC50 [2] [nM] | Ratio IC50 [3] | Ratio IC50 [4] | IC50 [5] [nM] | IC50 [6] [nM] | IC50 [7] [nM] | Ratio IC50 [8] | IC50 [9] [nM]
1 | CC(C)CN(C[C@@H](O)[C@H](Cc1ccccc1)NC(=O)OC1C[C@@H]2CO[C@@H]3OC1C[C@H]23)S(=O)(=O)c1ccc2nc(NC(C)C)oc2c1 (stereo partly drawn) | 0.006 | 1.73 | – | – | – | – | – | – | –
2 | CC(C)CN(C[C@@H](O)[C@H](Cc1ccccc1)NC(=O)O[C@H]1C[C@H]2CO[C@H]3OC1C[C@@H]23)S(=O)(=O)c1ccc2nc(NC3CC3)sc2c1 | 0.027 | 1.86 | – | – | – | – | – | – | –
3 | CC(C)CN(C[C@@H](O)[C@H](Cc1cccc(F)c1)NC(=O)OC1C[C@@H]2CO[C@@H]3OC1C[C@H]23)S(=O)(=O)c1ccc2nc(NC3CC3)sc2c1 (stereo partly drawn) | 0.008 | 1.28 | – | – | – | – | – | – | –
4 | CC(C)CN(C[C@@H](O)[C@H](Cc1ccc(F)cc1)NC(=O)O[C@H]1C[C@H]2CO[C@H]3OC1C[C@@H]23)S(=O)(=O)c1ccc2nc(NC3CC3)sc2c1 | 0.036 | 0.4 | – | – | – | – | – | – | –
5 | COc1ccc(S(=O)(=O)N(CC(C)C)C[C@@H](O)[C@H](Cc2ccccc2)NC(=O)O[C@H]2C[C@H]3CO[C@H]4OC2C[C@@H]34)cc1 | 0.034 | 71.7 | – | – | – | – | – | – | –
6 | CC(C)CN(C[C@@H](O)[C@H](Cc1ccccc1)NC(=O)OC1C[C@@H]2CO[C@@H]3OC1C[C@H]23)S(=O)(=O)c1ccc2nc(NC3CC3)sc2c1 (stereo partly drawn) | 0.002 | 3.3 | – | – | – | – | – | – | –
7 | CC(C)CN(C[C@@H](O)[C@H](Cc1ccc(F)cc1)NC(=O)OC1C[C@@H]2CO[C@@H]3OC1C[C@H]23)S(=O)(=O)c1ccc2nc(NC3CC3)sc2c1 (stereo partly drawn) | 0.002 | 0.46 | – | – | – | – | – | – | –
8 | CC(C)CN(C[C@@H](O)[C@H](Cc1cccc(F)c1)NC(=O)O[C@H]1C[C@H]2CO[C@H]3OC1C[C@@H]23)S(=O)(=O)c1ccc2nc(NC3CC3)sc2c1 | 0.024 | 2.7 | – | – | – | – | – | – | –
9 | COc1ccc(S(=O)(=O)N(CC(C)C)C[C@@H](O)[C@H](Cc2ccccc2)NC(=O)OC2C[C@@H]3CO[C@@H]4OC2C[C@H]34)cc1 (stereo partly drawn) | 0.008 | 38 | – | – | – | – | – | – | –
10 | CC(C)CN(C[C@@H](O)[C@H](Cc1ccccc1)NC(=O)O[C@H]1C[C@H]2CO[C@H]3OC1C[C@@H]23)S(=O)(=O)c1ccc2nc(NC(C)C)oc2c1 | 0.047 | 0.3 | 9.1 | >26 | 350 | 38 | > 1000 | 17 | 640
11 | CC(C)CN(C[C@@H](O)[C@H](Cc1cc(F)cc(F)c1)NC(=O)O[C@H]1C[C@H]2CO[C@H]3OC1C[C@@H]23)S(=O)(=O)c1ccc2nc(NC3CC3)sc2c1 | 0.007 | 2.25 | – | – | – | – | – | – | –
12 | CC(C)CN(C[C@@H](O)[C@H](Cc1cc(F)cc(F)c1)NC(=O)OC1C[C@@H]2CO[C@@H]3OC1C[C@H]23)S(=O)(=O)c1ccc2nc(NC3CC3)sc2c1 (stereo partly drawn) | 0.054 | 0.086 | 6.3 | 127 | 0.21 | 0.034 | 4.3 | 133 | 4.5
13 | COC(=O)N[C@H](C(=O)N[C@@H](Cc1ccccc1)[C@@H](O)CN(Cc1ccc(-c2ccccn2)cc1)NC(=O)[C@@H](NC(=O)OC)C(C)(C)C)C(C)(C)C [ATAZANAVIR] | – | – | – | 107 | > 1000 | 4 | 430 | – | > 1000
